In ChEMBL document CHEMBL1141075, “4-Oxo-4,7-dihydrothieno[2,3-b]pyridines as non-nucleoside inhibitors of human cytomegalovirus and related herpesvirus polymerases” (J Med Chem, 2005) one finds IC50 data, which are given here for three molecules.

Some results are limits rather than exact numbers.

One experiment concerns Vero. The experiment in a line: Antiviral activity against herpes simplex virus type 1 (KOS strain) grown on human foreskin fibroblast cells determined by vedduction in plaque formation upon incubation at 37 degrees C with the compound dissolved in DMSO until plaque were formed. In kind it is functional, cell-based. The essentials: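 HSV-1 KOS, about 50 PFU per well, was adsorbed for 1 h at 37 °C. The inoculum was then replaced with drug dilutions from 200-fold DMSO stocks in DMEM containing 10% FBS and 0.8% carboxymethyl cellulose. Cultures were kept at 37 °C until plaques appeared. Plaques were counted microscopically or by crystal violet staining (0.1% in 20% ethanol). IC50 came from linear regression of % inhibition relative to the uninhibited control.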

Experiment [1] has as its target T1, DNA polymerase delta catalytic subunit (Homo sapiens, UniProt P28340).
T1 sequence (P28340 whole entry): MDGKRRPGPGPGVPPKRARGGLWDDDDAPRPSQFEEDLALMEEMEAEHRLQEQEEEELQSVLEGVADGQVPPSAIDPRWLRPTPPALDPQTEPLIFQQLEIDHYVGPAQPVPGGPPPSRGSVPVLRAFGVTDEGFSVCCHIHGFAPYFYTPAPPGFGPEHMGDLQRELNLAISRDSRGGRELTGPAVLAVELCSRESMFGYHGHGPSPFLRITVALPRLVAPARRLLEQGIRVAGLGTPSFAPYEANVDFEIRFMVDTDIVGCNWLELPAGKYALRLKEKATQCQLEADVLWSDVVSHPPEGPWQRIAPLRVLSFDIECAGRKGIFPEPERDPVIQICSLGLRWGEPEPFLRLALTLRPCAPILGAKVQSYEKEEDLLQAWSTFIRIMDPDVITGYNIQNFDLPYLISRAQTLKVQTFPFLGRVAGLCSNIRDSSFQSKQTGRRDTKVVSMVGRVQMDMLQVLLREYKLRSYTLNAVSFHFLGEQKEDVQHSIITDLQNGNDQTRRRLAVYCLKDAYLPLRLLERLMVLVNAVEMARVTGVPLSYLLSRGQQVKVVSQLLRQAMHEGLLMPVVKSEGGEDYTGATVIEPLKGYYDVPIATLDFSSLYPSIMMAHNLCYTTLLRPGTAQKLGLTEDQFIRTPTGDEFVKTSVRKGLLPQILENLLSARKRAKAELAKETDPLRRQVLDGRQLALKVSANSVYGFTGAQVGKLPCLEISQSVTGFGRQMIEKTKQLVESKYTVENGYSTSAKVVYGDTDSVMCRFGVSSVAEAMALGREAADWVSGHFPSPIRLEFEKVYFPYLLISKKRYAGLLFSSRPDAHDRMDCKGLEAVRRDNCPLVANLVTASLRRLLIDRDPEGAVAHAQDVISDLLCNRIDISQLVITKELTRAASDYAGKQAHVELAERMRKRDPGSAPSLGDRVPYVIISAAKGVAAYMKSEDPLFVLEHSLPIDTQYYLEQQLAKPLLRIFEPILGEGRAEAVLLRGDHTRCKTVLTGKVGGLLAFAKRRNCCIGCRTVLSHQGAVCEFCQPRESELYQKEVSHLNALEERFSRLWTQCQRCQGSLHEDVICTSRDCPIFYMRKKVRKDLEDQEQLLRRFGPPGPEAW
The experiment in a line: Inhibition of human delta DNA polymerase (95 uL) activity in a solution containg […] HEPES (pH 7.5) upon incubation for 12 minutes at 26 degrees C with the compound dissolved in DMSO.

Another experiment concerns HFF. The experiment in a line: Antiviral activity against Varicella-Zoster virus (Webster strain) grown on human foreskin fibroblast cells determined by vedduction in plaque formation upon incubation at 37 degrees C with the compound dissolved in DMSO until plaque were formed. In kind it is functional, cell-based. In outline: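 Monolayers of human foreskin fibroblasts were infected with about 50 PFU per well for 1 h at 37 °C. The inoculum was then replaced with DMEM containing 10% FBS, 0.8% carboxymethyl cellulose and diluted compound from 200-fold DMSO stocks. Plates were incubated at 37 °C until plaques formed. Plaques were counted microscopically or after 0.1% crystal violet staining. IC50 came from linear regression of % inhibition versus untreated controls.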

By IC50 is commonly meant the concentration that gives 50% inhibition. Higher therefore signals weaker potency in that assay. Turning to `Cn1cc(C(=O)NCc2ccc(Cl)cc2)c(=O)c2cc(CN3CCOCC3)ccc21`, the IC50 in the experiment with Vero was 3.5 µM; in experiment [1], above 40 µM; in the experiment on HFF, 0.34 µM.

Regarding `O=C(NCc1ccc(Cl)cc1)c1cnc2ccc(CCCO)cc2c1O`, the IC50 in the experiment with Vero was 7.4 µM; in experiment [1] it was above 40 µM; in the experiment on HFF it was 0.17 µM.

Regarding `Cn1cc(C(=O)NCc2ccc(Cl)cc2)c(=O)c2cc(CN3CCOCC3)sc21`, the IC50 is 3.7 µM in the experiment on Vero, above 40 µM in experiment [1] and 0.77 µM in the experiment with HFF.
